Measurements as given in ChEMBL document CHEMBL3414423, “Jatrophane diterpenes as inhibitors of chikungunya virus replication: structure-activity relationship and discovery of a potent lead” (J Nat Prod, 2014).
pEC50, pIC50: −log10 of the molar value.

Key:
[1] = Cytotoxicity against human MT4 cells assessed as inhibition of overall cell metabolism after 5 days by MTT assay; assay type: ADME, cell-based
Procedure, shortened: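 Mock-infected MT-4 cells in triplicate wells with serial 5-fold compound dilutions run alongside the infected series. Viability read by MTT formazan 5 days later; CC50 from the concentration-response. Median ± median absolute deviation, ≥3 independent assays.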

[2] = tested on: Human immunodeficiency virus 1; assay: Antiviral activity against Human immunodeficiency virus 1 3b infected in human MT4 cells assessed as inhibition of virus replication after 5 days by MTT assay; assay type: functional, organism-based; settings: MT4, 120 h
Procedure, shortened: (§1)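 MT-4 cells ([…] suspension) infected with HIV-1 IIIB or HIV-2 ROD at 100−300 CCID50, with serial 5-fold compound dilutions in triplicate. Viability read by MTT reduction 5 days after infection. SI = CC50 MT-4/IC50. Median ± median absolute deviation, ≥3 independent assays.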

Semliki Forest virus = assay: Antiviral activity against Semliki forest virus Vietnam infected in African green monkey Vero cells assessed as inhibition of virus-induced cell death after 6 to 7 days by MTS assay; assay type: functional, organism-based
Chikungunya virus = assay: Antiviral activity against Chikungunya virus 899 infected in African green monkey Vero cells assessed as inhibition of virus-induced cell death after 6 to 7 days by MTS assay; assay type: functional, cell-based; settings: Chikungunya virus, 899, Vero
[3] = Selectivity index, ratio of CC50 for human MT4 cells to IC50 for Human immunodeficiency virus type 2 ROD infected in human MT4 cells; assay type: functional; procedure, shortened: as §1
Sindbis virus = assay: Antiviral activity against Sindbis virus HRsp infected in African green monkey Vero cells assessed as inhibition of virus-induced cell death after 6 to 7 days by MTS assay; assay type: functional, organism-based
[4] = tested on: Human immunodeficiency virus 2; assay: Antiviral activity against Human immunodeficiency virus type 2 ROD infected in human MT4 cells assessed as inhibition of virus replication after 5 days by MTT assay; assay type: functional, organism-based; settings: Human immunodeficiency virus 2, ISOLATE ROD, MT4, 120 h; procedure, shortened: as §1
[5] = Cytotoxicity against African green monkey Vero cells assessed as inhibition of overall cell metabolism after 6 to 7 days by MTS assay; assay type: ADME, cell-based; settings: chlorocebus sabaeus
Procedure, shortened: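 Uninfected Vero cells (25 000/well) with compound serial dilutions in MEM with 2% FCS, 37 °C, 6−7 days. Readout 5% MTS for 1.5 h, absorbance 498 nm. CC50 is the concentration calculated to inhibit overall cell metabolism by 50%, from dose−response curves. Median ± median absolute deviation, ≥3 independent assays.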

[6] = Selectivity index, ratio of CC50 for African green monkey Vero cells to EC50 for Chikungunya virus 899 infected in African green monkey Vero cells; assay type: toxicity, cell-based; settings: read-out: Ratio CC50/EC50
[7] = Selectivity index, ratio of CC50 for African green monkey Vero cells to EC50 for Semliki forest virus Vietnam infected in African green monkey Vero cells; assay type: toxicity, cell-based; settings: read-out: Ratio CC50/EC50
[8] = Selectivity index, ratio of CC50 for African green monkey Vero cells to EC50 for Sindbis virus HRsp infected in African green monkey Vero cells; assay type: toxicity, cell-based; settings: read-out: Ratio CC50/EC50
[9] = tested on: Human immunodeficiency virus 1; assay: Antiviral activity against recombinant Human immunodeficiency virus 1 NL4.3 containing Renilla gene infected in CD3/IL2-activated human MT2 cells assessed as inhibition of virus replication pretreated for 2 hrs followed by viral infection for additional 2 hrs measured after 48 hrs by Renilla-luciferase reporter gene assay; assay type: functional, organism-based; settings: Human immunodeficiency virus 1, NL4.3, MT2
[10] = Cytotoxicity against human MT2 cells assessed as cell viability incubated for 2 weeks with every 48 to 72 hrs of compound washed out measured on day 2, 6, 10, 14 by CellTiter Glo luminescence assay; assay type: cell-based
[11] = Selectivity index, ratio of CC50 for human MT4 cells to IC50 for Human immunodeficiency virus 1 3b infected in human MT4 cells; assay type: functional; procedure, shortened: as §1

## C=C1[C@H](OC(C)=O)[C@H]2[C@@H](OC(C)=O)[C@](C)(O)C[C@]2(OC(C)=O)C(=O)[C@H](C)/C=C/C(C)(C)C(=O)[C@H](OC(=O)c2ccccc2)[C@H]1OC(C)=O
[1]
  CC50 at 120 h: > 30 µM
[2]
  pIC50: < 4.23
Semliki Forest virus
  pEC50: < 3.78
Chikungunya virus
  pEC50: 5.37
[3]
  Ratio CC50/IC50: >2.8
Sindbis virus
  pEC50: < 3.78
[4]
  pIC50: 4.96
[5]
  CC50: 125 µM
[6]
  selectivity ratio: 29

## C=C1[C@H](OC(C)=O)[C@H]2[C@@H](OC(=O)c3ccccc3)[C@@H](C)C[C@]2(O)[C@H](O)[C@H](C)/C=C/C(C)(C)C(=O)[C@H](OC(=O)C(C)CC)[C@H]1OC(C)=O (stereo partly specified)
[1]
  CC50 at 120 h: > 33 µM
[2]
  pIC50: < 4.12
Semliki Forest virus
  pEC50: 4.12
Chikungunya virus
  pEC50: 3.95
Sindbis virus
  pEC50: 4.29
[7]
  selectivity ratio: > 2.5
[4]
  pIC50: < 4.12
[5]
  CC50: > 190 µM
[8]
  selectivity ratio: > 3.7
[6]
  selectivity ratio: > 1.7

## C=C1[C@H](OC(C)=O)[C@H]2[C@@H](OC(C)=O)[C@](C)(OC(C)=O)C[C@]2(OC(C)=O)C(=O)[C@H](C)/C=C/C(C)(C)C(=O)[C@H](OC(C)=O)[C@H]1OC(C)=O
[9]
  pIC50: 8.70
[1]
  CC50 at 120 h: > 33 µM
[2]
  pIC50: 4.43
[10]
  CC50 at 336 h: > 100 µM
Semliki Forest virus
  pEC50: < 3.94
Chikungunya virus
  pEC50: 4.22
[3]
  Ratio CC50/IC50: >5.5
Sindbis virus
  pEC50: < 3.81
[4]
  pIC50: 5.23
[5]
  CC50: > 154 µM
[6]
  selectivity ratio: > 2.6

## C=C1[C@H](OC(C)=O)[C@H]2[C@@H](OC(=O)c3ccccc3)[C@@H](C)C[C@]2(O)[C@H](OC(C)=O)[C@H](C)/C=C/C(C)(C)C(=O)[C@H](O)[C@H]1OC(C)=O
[1]
  CC50 at 120 h: > 31 µM
[2]
  pIC50: < 4.09
Semliki Forest virus
  pEC50: < 3.79
Chikungunya virus
  pEC50: 4.10
[3]
  Ratio CC50/IC50: <0.9
Sindbis virus
  pEC50: < 3.79
[4]
  pIC50: 4.49
[5]
  CC50: 150 µM
[6]
  selectivity ratio: 1.9

## C=C1[C@H](OC(C)=O)[C@H]2[C@@H](OC(C)=O)[C@](C)(O)C[C@]2(OC(C)=O)C(=O)[C@H](C)/C=C/C(C)(C)C(=O)[C@H](OC(=O)/C(C)=C/C)[C@H]1OC(C)=O
[1]
  CC50 at 120 h: > 32 µM
[2]
  pIC50: 6.47
Semliki Forest virus
  pEC50: < 3.94
[11]
  Ratio CC50/IC50: >96
Chikungunya virus
  pEC50: 6.12
[3]
  Ratio CC50/IC50: >751
Sindbis virus
  pEC50: 4.36
[4]
  pIC50: 7.37
[5]
  CC50: 159 µM
[8]
  selectivity ratio: 3.6
[6]
  selectivity ratio: 208

## Nc1ccn([C@@H]2CS[C@H](CO)O2)c(=O)n1 [LAMIVUDINE]
[1]
  CC50 at 120 h: > 87 µM
[11]
  Ratio CC50/IC50: >22
[3]
  Ratio CC50/IC50: >5.6

## C=C1[C@H](OC(C)=O)[C@H]2[C@@H](OC(C)=O)[C@](C)(O)C[C@]2(OC(C)=O)C(=O)[C@H](C)/C=C/C(C)(C)C(=O)[C@H](OC(=O)C(C)C)[C@H]1OC(C)=O
[1]
  CC50 at 120 h: > 32 µM
[2]
  pIC50: < 4.10
Semliki Forest virus
  pEC50: < 3.80
Chikungunya virus
  pEC50: < 3.71
Sindbis virus
  pEC50: < 3.80
[4]
  pIC50: < 4.10
[5]
  CC50: > 196 µM

## O=c1[nH]cnc2c1ncn2[C@H]1CC[C@@H](CO)O1 [DIDANOSINE]
[1]
  CC50 at 120 h: > 50 µM
[2]
  pIC50: 4.97
[11]
  Ratio CC50/IC50: >4.6
[3]
  Ratio CC50/IC50: >5.2
[4]
  pIC50: 5.02

## CCN(CC)CCCC(C)Nc1ccnc2cc(Cl)ccc12 (stereo unspecified) [CHLOROQUINE]
Chikungunya virus
  pEC50: 5.00

## C=C1[C@H](OC(C)=O)[C@H]2[C@@H](OC(C)=O)[C@](C)(OC(C)=O)C[C@]2(OC(C)=O)C(=O)[C@H](C)/C=C/C(C)(C)C(=O)[C@H](OC(=O)/C(C)=C/C)[C@H]1OC(C)=O
[1]
  CC50 at 120 h: > 35 µM
[2]
  pIC50: 4.67
Semliki Forest virus
  pEC50: < 3.84
[11]
  Ratio CC50/IC50: >1.6
Chikungunya virus
  pEC50: 4.76
[3]
  Ratio CC50/IC50: >18
Sindbis virus
  pEC50: < 3.84
[4]
  pIC50: 5.70
[5]
  CC50: 145 µM
[6]
  selectivity ratio: 8.3

## C=C1[C@H](OC(C)=O)[C@H]2[C@@H](OC(C)=O)[C@](C)(O)C[C@]2(OC(C)=O)C(=O)[C@H](C)/C=C/C(C)(C)C(=O)[C@H](OC(C)=O)[C@H]1OC(C)=O
Chikungunya virus
  pEC50: < 3.79

## Cc1cn([C@H]2C[C@H](N=[N+]=[N-])[C@@H](CO)O2)c(=O)[nH]c1=O [ZIDOVUDINE]
[1]
  CC50 at 120 h: > 25 µM
[4]
  pIC50: 8.22

## C=C1[C@H](OC(C)=O)[C@H]2[C@@H](OC(=O)c3ccccc3)[C@@H](C)C[C@]2(O)[C@H](O)[C@H](C)/C=C/C(C)(C)C(=O)[C@H](OC(=O)C(C)C)[C@H]1OC(C)=O
[1]
  CC50 at 120 h: > 16 µM
[2]
  pIC50: < 4.41
Semliki Forest virus
  pEC50: 4.69
Chikungunya virus
  pEC50: 4.68
Sindbis virus
  pEC50: 4.54
[7]
  selectivity ratio: 2.9
[4]
  pIC50: < 4.41
[5]
  CC50: 60 µM
[8]
  selectivity ratio: 2.1
[6]
  selectivity ratio: 2.8

## Cc1ccnc2c1NC(=O)c1cccnc1N2C1CC1 [NEVIRAPINE]
[1]
  CC50 at 120 h: > 15 µM
[4]
  pIC50: < 4.82

## C=C1[C@H](OC(C)=O)[C@H]2[C@@H](OC(=O)c3ccccc3)[C@@H](C)C[C@]2(O)[C@H](O)[C@H](C)/C=C/C(C)(C)C(=O)[C@H](OC(C)=O)[C@H]1OC(C)=O
[1]
  CC50 at 120 h: > 31 µM
[2]
  pIC50: < 4.42
Semliki Forest virus
  pEC50: 4.21
Chikungunya virus
  pEC50: 4.71
[3]
  Ratio CC50/IC50: >6
Sindbis virus
  pEC50: 4.52
[7]
  selectivity ratio: 2.4
[4]
  pIC50: 5.28
[5]
  CC50: 151 µM
[8]
  selectivity ratio: 5
[6]
  selectivity ratio: 7.8

## C=C1[C@H](OC(C)=O)[C@H]2[C@@H](OC(C)=O)[C@](C)(OC(C)=O)C[C@]2(OC(C)=O)C(=O)[C@H](C)/C=C/C(C)(C)C(=O)[C@H](OC(=O)c2ccccc2)[C@H]1OC(C)=O
[1]
  CC50 at 120 h: > 36 µM
[2]
  pIC50: < 4.15
Semliki Forest virus
  pEC50: < 3.85
Chikungunya virus
  pEC50: 4.77
[3]
  Ratio CC50/IC50: >1
Sindbis virus
  pEC50: < 3.85
[4]
  pIC50: 4.46
[5]
  CC50: > 50 µM
[6]
  selectivity ratio: > 2.9
